Measured values taken from the array DNA melting data of Ke et al. (doi:10.1101/2024.01.08.574731).

Columns and labels:
[1] = melting temperature; fluorescence melt of hairpins on a sequencing array, two-state fit, raised by 9.35 °C to match UV melts; conditions: sodium 0.088 M
Summary of the method: (§1)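 Library hairpins on a sequenced MiSeq flow cell carried annealed Cy3 and quencher oligos, and their Cy3 fluorescence was imaged in 50 mM Na-HEPES pH 8.0 with 25 mM NaCl, in 2.5 °C steps up to 60 °C. Signals were normalised to Cy3 before quenching and to control constructs. Melting temperature and folding enthalpy were obtained from bootstrapped two-state fits, combined by inverse-variance weighting across four replicates, and the fitted temperatures were then raised by 9.35 °C to match UV melts.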

[2] = folding enthalpy; higher = less favourable; fluorescence melt of hairpins on a sequencing array, two-state fit; conditions: sodium 0.088 M
Summary of the method: as §1

| Sequence | Tm [1] | folding enthalpy [2] |
| --- | --- | --- |
| GCGTGACGAAAGTCCCGC (((.(((....))).))) | 59.8 °C | -21.9 kcal/mol |
| GAGGGTGGAAACATCCTC ((((.((....)).)))) | 50.5 °C | -38.8 kcal/mol |
| GTTCTGCGAAAGCAAAAC (((.(((....))).))) | 38.4 °C | -16.7 kcal/mol |
| GATCCAACAGTGGATC ((((((....)))))) | 47.1 °C | -32.1 kcal/mol |
| GCGTTGGACGC ((((...)))) | 52.7 °C | -19.5 kcal/mol |
| GGGTGGCGAAAGCCCCCC (((.(((....))).))) | 65 °C | -17.4 kcal/mol |
| CCAAGGAAACTTGG (((((....))))) | 46 °C | -20.3 kcal/mol |
| GACTATACGAAAGTAGTC (((..(((....)))))) | 34.1 °C | -24.4 kcal/mol |
| GTAGCGCCGAAAGGCTAC (((..(((....)))))) | 36.3 °C | -12.4 kcal/mol |
| GCAAATGGAAACACTTGC ((((.((....)).)))) | 33.9 °C | -31.5 kcal/mol |
| GATCAAAACTTGATC ((((((...)))))) | 41.7 °C | -27.6 kcal/mol |
| GTGGGCGAAAGCCTTCAC ((((((....)))..))) | 33.1 °C | -12.7 kcal/mol |
| GGTTGTGGAAACACAACC (((((((....))))))) | 66.3 °C | -42 kcal/mol |
| GTGTGCGGAAACGCATAC ((.((((....)))).)) | 54.6 °C | -37 kcal/mol |
| GTGTAAGGAAACCTACAC (((((.(....).))))) | 38.1 °C | -30.6 kcal/mol |
| GTCCAGCGAAAGCTCGAC (((.(((....))).))) | 43.2 °C | -20.7 kcal/mol |
| GCGCGCGAAAGCGATCGC ((((((....)))..))) | 52.8 °C | -18.5 kcal/mol |
| GCTCTGCGAAAGCAAAGC (((.(((....))).))) | 46.1 °C | -29.9 kcal/mol |
| GCCTTACGAAAGTAGGC (((.(((....)))))) | 54.2 °C | -29.1 kcal/mol |
| GAGTGAGGAAACTTGCTC (((..((....))..))) | 37.5 °C | -12.9 kcal/mol |
| GTAAAGGGAAACCTTTGC (.(((((....))))).) | 37.5 °C | -28.4 kcal/mol |
| GACTATGGAAACACAGTC ((((.((....)).)))) | 33 °C | -19.1 kcal/mol |
| GAAGGCCCGAAAGGGTTC (((..(((....)))))) | 25.5 °C | -17.4 kcal/mol |

| Sequence | Tm [1] | folding enthalpy [2] |
| --- | --- | --- |
| GATCTTGGAAAAGATC ((((((....)))))) | 49 °C | -33 kcal/mol |
| GGGAGCGAAAGCTTCCCC ((((((....)))..))) | 61 °C | -12.9 kcal/mol |
| GACTACGAAAGTAGTGTC ((((((....)))..))) | 50.4 °C | -15.4 kcal/mol |
| GATGAAGCGAAAGCTATC (((..(((....)))))) | 28.4 °C | -10.4 kcal/mol |
| GGAAGCGAAAGCTATCC ((((((....))).))) | 40.9 °C | -14.6 kcal/mol |
| GCTTTCGGAAACAAAAGC (((((.(....).))))) | 35.5 °C | -23.9 kcal/mol |
| CGCCTCGGAAACGATGCG (((.(((....))).))) | 49.9 °C | -48 kcal/mol |
| GTAGTTGCGAAAGCATAC (((..(((....)))))) | 31.1 °C | -10.9 kcal/mol |
| GCGCAGCGAAAGCCGGGC ((.(.((....)).).)) | 41.2 °C | -8.2 kcal/mol |
| GAGGGACGAAAGTCCTC (((.(((....)))))) | 48.9 °C | -11.8 kcal/mol |
| GGCATGTCGAAAGACGCC (((..(((....)))))) | 52.1 °C | -25.2 kcal/mol |
| GGGCCCGAAAGGGCACCC ((((((....)))..))) | 65 °C | -9.72 kcal/mol |
| GACAAAGGAAACCTTGTC (((((.(....).))))) | 36.4 °C | -29.5 kcal/mol |
| GATCCTTCACAGGATC ((((((....)))))) | 51.7 °C | -34.7 kcal/mol |
| GTCGTGGGAAACCACGGC (.(((((....))))).) | 59.9 °C | -40.4 kcal/mol |
| CTGCAGAAATGCAG (((((....))))) | 53.4 °C | -21 kcal/mol |
| GACCGCCCGAAAGGGGTC (((..(((....)))))) | 42.3 °C | -15.4 kcal/mol |
| GCGAGCGAAAGCTCCGC ((((((....))).))) | 65.4 °C | -18.2 kcal/mol |
| GGTACCCGAAAGGGAACC (((.(((....))).))) | 59.7 °C | -26.8 kcal/mol |
| GATCCCGTGTGGGATC ((((((....)))))) | 63.9 °C | -33.9 kcal/mol |
| CGCGGACGATTCCGCG ((((((....)))))) | 69 °C | -29.1 kcal/mol |
| GACGTCCGAAAGGAAGTC (((.(((....))).))) | 54.7 °C | -34.7 kcal/mol |
| GCGCAAGGAAACTTGCAC (.(((((....))))).) | 46.3 °C | -13.4 kcal/mol |

| Sequence | Tm [1] | folding enthalpy [2] |
| --- | --- | --- |
| GGAGGTCGAAAGACTTCC (((.(((....))).))) | 53.5 °C | -37.5 kcal/mol |
| GCAGCGCGAAAGCGAGGC ((..(((....)))..)) | 63.8 °C | -19.2 kcal/mol |
| GATCCCCCAGGGATC ((((((...)))))) | 63.8 °C | -33.9 kcal/mol |
| GCAGACGGAAACGTTTGC (((.(((....))).))) | 53.8 °C | -46.1 kcal/mol |
| GCAGTTGCGAAAGCATGC (((..(((....)))))) | 42 °C | -16.8 kcal/mol |
| GGCCTCGAAAGAGAGCC ((((((....))).))) | 58.1 °C | -37.5 kcal/mol |
| GGCTCCGAAAGGATTGCC ((((((....)))..))) | 48.7 °C | -19.6 kcal/mol |
| GACGGCGAAAGCCATGTC ((((((....)))..))) | 45.2 °C | -13.3 kcal/mol |
| GCATTGCGAAAGCATAGC ((..(((....)))..)) | 48.8 °C | -19 kcal/mol |
| GATCTGAAACCAGATC ((((((....)))))) | 43 °C | -29.7 kcal/mol |
| GGGTAAGGAAACTTACTC (.(((((....))))).) | 37.9 °C | -23.7 kcal/mol |
| GCTAGCGAAAGCTTTAGC ((((((....)))..))) | 40.5 °C | -14 kcal/mol |
| GGTGCCGCGAAAGCGACC (((..(((....)))))) | 45.6 °C | -9.79 kcal/mol |
| GACGACGAAAGTCGGTC ((((((....))).))) | 60.3 °C | -12.2 kcal/mol |
| GTATACCGAAAGGTTAC (((.(((....)))))) | 40.1 °C | -17.4 kcal/mol |
| GCCGAAACGAAAGTTGGC (((..(((....)))))) | 48 °C | -22.3 kcal/mol |
| GCCGTCGAAAGACTTGGC ((((((....)))..))) | 50.5 °C | -17.2 kcal/mol |
| GCGTTCGGAAACGAGCGC (((.(((....))).))) | 66 °C | -33.6 kcal/mol |
| GTACACGAAAGTGGCTAC ((((((....)))..))) | 35.7 °C | -13.9 kcal/mol |
| GATCAGCTTGCTGATC ((((((....)))))) | 68.8 °C | -47.5 kcal/mol |
| GGAGTCGAAAGACGGTCC ((((((....)))..))) | 39.2 °C | -14.1 kcal/mol |
| GGCCCGGGAAACCAGGCC ((((.((....)).)))) | 55.3 °C | -37.9 kcal/mol |
| GCGCACGAAAGTGATCGC ((((((....)))..))) | 49.6 °C | -24.8 kcal/mol |
